Test results as given in ChEMBL document CHEMBL1629645 (Antimicrob Agents Chemother, 2009).
Converted amounts (≈) assume the structure as drawn. The source made the active and inactive calls. The calls are words filed in the database; no cut-off is given here.

How the values were obtained:
Staphylococcus aureus [1] = experiment: Antibacterial activity against methicillin-resistant Staphylococcus aureus ATCC 43300 infected in Albino guiena pig assessed as decrease in planktonic bacterial counts in cage fluid at 12.5 mg/kg after measured on day 10 postinfection; format: functional
In short: (§1)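 Guinea pig subcutaneous cage model infected with 2 × 10^4 CFU MRSA. Intraperitoneal dosing every 12 h for 4 days, starting day 1. Cage-fluid CFU counted on day 1, day 4 (before last dose) and day 10. Δlog10 CFU/ml is day 4 or day 10 minus day 1. Quantification limit 1,000 CFU/ml; negatives set to 3 log10. Median and IQR.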

Staphylococcus aureus [2] = experiment: Antibacterial activity against methicillin-resistant Staphylococcus aureus ATCC 43300 infected in Albino guiena pig assessed as no. of culture-negative cage fluid samples at 12.5 mg/kg measured on day 4 postinfection; format: functional
In short: (§2)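 Same guinea pig cage infection and intraperitoneal 4-day, twice-daily regimen. Cage fluid cultured on day 4 and day 10. Result is the number of cage fluid samples without detectable MRSA growth over the total cages per group.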

Staphylococcus aureus [3] = experiment: Antibacterial activity against methicillin-resistant Staphylococcus aureus ATCC 43300 infected in Albino guiena pig assessed as no. of culture-negative cage fluid samples at 12.5 mg/kg measured on day 10 postinfection; format: functional; in short: as §2
Staphylococcus aureus [4] = experiment: Antibacterial activity against methicillin-resistant Staphylococcus aureus ATCC 43300 infected in Albino guiena pig assessed as decrease in planktonic bacterial counts in cage fluid at 12.5 mg/kg measured on day 4 postinfection; format: functional; in short: as §1
[5] = AUC (0 to 24 hrs) in cage fluid of Albino guiena pig at 12.5 mg/kg, ip; format: ADME, organism-based, Cavia porcellus; set-up: time < 24 hr, dose 12.5 mg/kg, route intraperitoneal; conditions: guinea pig
[6] = Tmax in cage fluid of Albino guiena pig at 12.5 mg/kg, ip; format: ADME, organism-based, Cavia porcellus; set-up: dose 12.5 mg/kg, route intraperitoneal; conditions: guinea pig
[7] = Cmin in cage fluid of Albino guiena pig at 12.5 mg/kg, ip after 12 hrs; format: ADME, organism-based, Cavia porcellus; set-up: dose 12.5 mg/kg, route intraperitoneal; conditions: guinea pig, read-out: Cmin
[8] = Cmax in cage fluid of Albino guiena pig at 12.5 mg/kg, ip after 12 hrs; format: ADME, organism-based, Cavia porcellus, Interstitial fluid; set-up: dose 12.5 mg/kg, route intraperitoneal; conditions: guinea pig
Staphylococcus aureus [9] = experiment: Antibacterial activity against 1 x10'6 to 5 x10^6 CFU/ml methicillin-resistant Staphylococcus aureus ATCC 43300 assessed as percent resistant isolates at MIC after 24 hrs by time kill study; format: functional
Staphylococcus aureus [10] = experiment: Antibacterial activity against 1 x10'6 to 5 x10^6 CFU/ml methicillin-resistant Staphylococcus aureus ATCC 43300 assessed as bacterial regrowth after 24 hrs by time kill study; format: functional, organism-based
In short: (§3)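 MRSA inoculum of 1 × 10^6 to 5 × 10^6 CFU/ml in 10 ml Mueller-Hinton broth. Drug at 1× and 4× MIC; drug-free growth control. Incubated at 37°C. Aliquots plated on Mueller-Hinton agar at 0, 6 and 24 h. Quantification limit 200 CFU/ml. Mean log10 CFU/ml reduction ± SD.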

Staphylococcus aureus [11] = experiment: Antibacterial activity against 1 x10'6 to 5 x10^6 CFU/ml methicillin-resistant Staphylococcus aureus ATCC 43300 assessed as log decrease in bacterial count at 4 times MIC after 6 hrs by time kill study; format: functional; in short: as §3
Staphylococcus aureus [12] = experiment: Antibacterial activity against 1 x10'6 to 5 x10^6 CFU/ml methicillin-resistant Staphylococcus aureus ATCC 43300 assessed as log decrease in bacterial count at MIC after 6 hrs by time kill study; format: functional; in short: as §3
Staphylococcus aureus [13] = experiment: Antibacterial activity against methicillin-resistant Staphylococcus aureus ATCC 43300 during stationary growth phase by macrodilution method; format: functional
Staphylococcus aureus [14] = experiment: Antibacterial activity against methicillin-resistant Staphylococcus aureus ATCC 43300 during logarithmic growth phase by macrodilution method; format: functional
Staphylococcus aureus [15] = experiment: Antibacterial activity against methicillin-resistant Staphylococcus aureus ATCC 43300 by macrodilution method; format: functional
In short: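 Broth macrodilution MIC in Mueller-Hinton broth per CLSI. Inoculum 1 × 10^5 to 5 × 10^5 CFU/ml. Ten twofold drug dilutions, 18 h at 37°C without shaking. MIC is the lowest concentration with no visible growth. Triplicate.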

CO[C@H]1/C=C/O[C@@]2(C)Oc3c(C)c(O)c4c(O)c(c(/C=N/N5CCN(C)CC5)c(O)c4c3C2=O)NC(=O)/C(C)=C\C=C\[C@H](C)[C@H](O)[C@@H](C)[C@@H](O)[C@@H](C)[C@H](OC(C)=O)[C@@H]1C [RIFAMPIN]
log10CFU/ml (Staphylococcus aureus [1]): <3 | Activity (Staphylococcus aureus [2]): 50% | Activity (Staphylococcus aureus [3]): 92% | log10CFU/ml (Staphylococcus aureus [4]): 3.1 | AUC(0-t) at 24 h [5]: 4600 ng·h/mL | Tmax [6]: 2.1 h | concentration at 12 h [7]: 100 ng/mL | Cmax [8]: 1000 ng/mL | Activity (Staphylococcus aureus [9]): 94% | Activity (Staphylococcus aureus [10]): inactive | log10CFU/ml (Staphylococcus aureus [11]): 0.5 | log10CFU/ml (Staphylococcus aureus [12]): 0.5 | MBC (Staphylococcus aureus [13]): 2.5 µg/mL (≈ 3.04 µM) | MBC (Staphylococcus aureus [14]): 0.08 µg/mL (≈ 0.0972 µM) | MIC (Staphylococcus aureus [15]): 0.01 µg/mL (≈ 0.0122 µM)
